# Only some compounds are listed: those with a hit (about 2.4% of all), similar ones and a draw of the others.
# Rtt109 Vps75 = blocks Candida albicans Rtt109/Vps75 acetyltransferase activity; AID 540336; purified Rtt109/Vps75, ThioGlo CoA-SH fluorescence, 4 h; 330,000 tested, 0.16% active; inhibition, % at 34.9 µM; Q5AAJ8;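 active means inhibition of at least 50% in every replicate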
# Target sequence (Q5AAJ8 whole entry, looked up): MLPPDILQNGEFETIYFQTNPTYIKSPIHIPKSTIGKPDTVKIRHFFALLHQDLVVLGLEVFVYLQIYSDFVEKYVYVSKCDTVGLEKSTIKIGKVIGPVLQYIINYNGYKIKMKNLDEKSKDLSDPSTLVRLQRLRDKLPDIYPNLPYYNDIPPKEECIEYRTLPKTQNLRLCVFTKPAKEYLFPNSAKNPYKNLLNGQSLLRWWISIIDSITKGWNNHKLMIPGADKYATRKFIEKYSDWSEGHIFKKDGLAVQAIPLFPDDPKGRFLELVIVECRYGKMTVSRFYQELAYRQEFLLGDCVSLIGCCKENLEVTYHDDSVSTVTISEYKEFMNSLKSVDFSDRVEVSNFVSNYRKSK
# Cneo AK release = causes C. neoformans cell lysis | AID 651654 | adenylate kinase release luminescence, 4 h; normalised: neutral wells 0, clomiphene wells 100 | 360,000 tested, 0.2% active | lysis activity, % at 15 µM;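 active means mean lysis activity across replicates of at least 80%, whatever share of replicates individually reach that level; inactive means mean lysis activity below 80%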
#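 Assay system: Cryptococcus neoformans yeast cells / Dosing: single-point compound dose / Timing: 4 h at 37 °C static, read 1 h later / Measured by: luminescence of released adenylate kinase using an AK detection reagent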
# miR122 inh = blocks miR-122 activity in Huh7 sensor cells; 340,000 tested, 0.3% active; Huh7 miR-122 Renilla luciferase sensor, 48 h; neutral wells = 0, positive control = 100; activation (reporter increase), % at 12.5 µM;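 active means mean replicate activation score at least 90 and every replicate individually at or above 90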;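 further: higher luciferase means less miR-122 activity so hits act as miR-122 inhibitors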
# HIV Env fusion = blocks HIV Env-driven cell-cell fusion; AID 651610; inhibition, % at 12.3 µM; 360,000 tested, 1.1% active; HeLa-JRFL Env/CEM21 cell fusion, luciferase;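 active means mean replicate inhibition score of at least 50 and every replicate individually at or above 50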;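 further: 0% = plate neutral controls and 100% = maraviroc near 300 nM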
# INS-1E GSIS act = primary screen for activators of insulin secretion dependent on glucose, INS-1E cells, GLuc reporter luminescence; INS-1E GLuc reporter insulin secretion, 2-3 h; AID 743287; 370,000 tested, 0.61% active; activation, % at 16.6 µM;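 active means lowest replicate activation of at least 40%, so every replicate reaches that level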;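 further: 0% = median of neutral control wells and 100% = median of IBMX positive control wells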
# dFosB activator = activators of mouse delta FosB homodimer; P13346; purified delta FosB, TAMRA-CDK5 oligo fluorescence polarization; percent of positive-control signal above neutral wells; activation, % at 25 µM; 340,000 tested, 0.99% active; AID 493131;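 active means mean activation above about 17%, with every replicate also reaching it, limit read from the data, passing the limit was not always enough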
# Numbers without * were called inactive; x = no result shown; [ ] = remark or other dose.
SMILES,Rtt109 Vps75,Cneo AK release,miR122 inh,HIV Env fusion,INS-1E GSIS act,dFosB activator
COC(=O)C[C@H]1C[C@H]2c3cc(NC(=O)Nc4ccc(OC)cc4)ccc3O[C@H]2[C@@H](CO)O1,x,x,x,x,13,x
[O-]/C(=C(\C(=S)NCc1ccccc1)[n+]1ccccc1)c1ccc(Cl)s1,16,2,173*,-3,10,-3
COc1ccc(-c2cccc(C(=O)Nc3ccc(C)cc3)c2)cc1,0,-5,26,-4,99*,1
Cc1noc(C)c1S(=O)(=O)N(C)C[C@H]1OCCCC[C@@H](C)Oc2ccc(NC(=O)Nc3ccc4c(c3)OCO4)cc2C(=O)N([C@@H](C)CO)C[C@@H]1C,x,12,-8[16.7 µM],13[16.7 µM],-5,x
Cc1ccccc1C(=O)OCC(=O)N(C)c1c(N)n(Cc2ccccc2)c(=O)[nH]c1=O,-19,x,x,5,69,-4
O=C(Cc1ccccc1)OC(COCc1ccccc1)C(=O)NCc1ccccc1 (stereo not given),x,4,x,-6[16.7 µM],x,x
O=C(NC1CCCCC1)C(c1ccccc1)n1c(=O)c(-c2ccco2)nc2ccccc21 (stereo not given),x,x,x,63*,-40,x
C[C@@H](NC(=O)[C@@H]1[C@@H](CO)[C@@H]2Cn3c(ccc(-c4ccccc4F)c3=O)[C@H]1N2C)c1ccccc1,x,1,x,18[16.7 µM],8,x
Cc1cccc(/C=C2/Sc3ccc(C(=O)NCCCN4CCOCC4)cc3NC2=O)c1,0,6,1,-7,5,33*
COc1ccc2nc(NC(=O)CN3C(=O)NC4(CCCCC4)C3=O)sc2c1,52*,-5,1,-8,8,-5
CO[C@@H]1CN(C)C(=O)c2ccc(NS(=O)(=O)c3ccccc3F)cc2OC[C@@H](C)NC[C@@H]1C,x,x,x,x,4,x
Cc1ccc2[nH]c3nc(N/N=C/c4cccc(O)c4)nnc3c2c1,-1,-2,9,10,19,21*
N#Cc1nc(N2CCOCC2)nc(N2CCOCC2)n1,-12,5,-4,x,57*,-4
C[C@@H]1CN([C@H](C)CO)S(=O)(=O)c2ccc(C#CCN(C)C)cc2O[C@H]1CN(C)Cc1ccccc1F,x,3,12[16.7 µM],14[16.7 µM],-16,x
O=C(NCc1ccco1)c1ccc(Cn2c(=O)c3sccc3n(Cc3cccc(F)c3)c2=O)cc1,7,1,-3,90*,-4,-7
C=CCN=C1NC(c2ccc(Cl)cc2)C(C(=O)OC)=C(C)N1Cc1cccc(C(F)(F)F)c1 (stereo not given),x,x,x,60*,-11,x
CC/C(O)=C1\C(=O)CC(c2ccccc2)CC1=NCCC(=O)O (stereo not given),0,x,x,-4,12,-6
Cc1noc(C)c1S(=O)(=O)Nc1ccc2c(c1)C(=O)N([C@@H](C)CO)C[C@H](C)[C@@H](CN(C)C(=O)Nc1ccc(C(F)(F)F)cc1)OCCCC[C@H](C)O2,x,0,-7[16.7 µM],57*[16.7 µM],6,x
CO[C@@H]1CN(C)C(=O)c2ccc(NC(=O)C3CCC3)cc2OC[C@@H](C)N(Cc2cccnc2)C[C@@H]1C,x,-1,-3[16.7 µM],x,2,x
Cc1ccccc1S(=O)(=O)N1CC[C@@H]2[C@@H](CO)Nc3ccc(-c4ccc(F)cc4)cc3[C@@H]21,x,6,157*[16.7 µM],x,-8,x
COc1ccc2c3c(n(C)c2c1)[C@@H](CO)NCC31CN(S(=O)(=O)c2cccc(F)c2)C1,x,x,x,x,-15,x
CNc1nc2c(c(=O)n(C)c(=O)n2C)n1Cc1ccccc1,-6,0,-2,69*,x,7
COc1ccc(NC(=O)Nc2ccc3c(c2)C(=O)N([C@H](C)CO)C[C@@H](C)[C@H](CN(C)S(=O)(=O)c2ccc(Cl)cc2)OCCCC[C@@H](C)O3)cc1,x,87*,14[16.7 µM],21[16.7 µM],28,x
C[C@H]1CN([C@@H](C)CO)C(=O)c2cc(/C=C/c3ccccc3)cnc2O[C@H]1CN(C)Cc1cncnc1,x,-2,-3[16.7 µM],-13[16.7 µM],3,x
CC(=O)N(C)C[C@H]1Oc2ccc(NC(=O)NC(C)C)cc2CC(=O)N(C)C[C@@H]1C,x,x,x,x,1,x
SMILES,Rtt109 Vps75,Cneo AK release,miR122 inh,HIV Env fusion,INS-1E GSIS act,dFosB activator
Cc1nc2scc(C)n2c(=O)c1S(=O)(=O)Nc1ccc(OC(F)(F)F)cc1,3,2,25,55*,-36,-14
CC(C)C(=O)N[C@H]1CCC2C3CC=C4C[C@@H](O)CC[C@]4(C)C3CC[C@@]21C (stereo not given in full),2,2,-2,6,19,-4
CCOc1cccc(-c2csc(C3COc4ccccc4O3)n2)c1 (stereo not given),2,x,x,-8,126*,-4
CC(C(=O)N1CCC(C(N)=O)CC1)N(c1ccc(Oc2ccccc2)cc1)S(C)(=O)=O (stereo not given),10,0,2,-19,50*,-2
Cc1ccc2[nH]c(O)c(N=NC(=O)CCc3ccccc3)c2c1Br,-5,3,3,23,0,17*
Cc1ccc(NC(=O)Cc2c(C(=O)O)n(C)c3ccccc23)cc1F,7,x,-6,-2,2,3
CN(C[C@H](Cc1ccccc1)N(C[C@H](c1ccccc1)N(CCc1ccccc1)N=O)N=O)N=O,0,7,x,74*,-27,-7
Cc1ccc(S(=O)(=O)N(C)C[C@H]2Oc3c(cccc3N(C)C)C(=O)N([C@H](C)CO)C[C@H]2C)cc1,x,-1,-2[16.7 µM],11[16.7 µM],2,x
CO[C@@H]1CN(C)C(=O)c2ccc(NC(=O)C3CC3)cc2OC[C@@H](C)N(CCc2ccccc2)C[C@H]1C,x,0,-4[16.7 µM],18[16.7 µM],-21,x
O=S(=O)(Nc1ccc2c(c1)OCCO2)c1ccc(F)c(F)c1,-2,1,-1,11,-17,2
COCC(=O)N1[C@@H]2Cn3c(ccc(-c4ccccc4)c3=O)[C@H]1[C@@H](C(=O)NCc1ccccn1)[C@@H]2CO,x,0,x,10[16.7 µM],-9,x
Cc1noc(C)c1S(=O)(=O)N(C)C[C@@H]1Oc2ccc(NC(=O)Nc3ccc4c(c3)OCO4)cc2CC(=O)N([C@@H](C)CO)C[C@H]1C,x,x,x,x,-25,x
COc1cc2ccc(=O)oc2c(O)c1O,126*,-2,-4,x,x,-9
COc1cccc(NC(=O)C2(C)CCN2C(C)C)c1OC (stereo not given),x,-1,7,-6,8,x
CC(=O)c1cccc(NC(=O)CCC(=O)Oc2ccc(C)cc2)c1,-2,-2,-7,6,222*,2
CCc1nc2c(OCc3ccccc3C)cccn2c1N(C)C(=O)c1ccco1,x,0,-2,-9,61*,x
C/C=C/c1ccc2c(c1)O[C@H](CN(C)C(=O)CN1CCOCC1)[C@H](C)CN([C@H](C)CO)S2(=O)=O,x,0,-1[16.7 µM],9[16.7 µM],6,x
C[C@@H]1CN([C@@H](C)CO)C(=O)Cc2cc(NS(=O)(=O)c3cn(C)cn3)ccc2O[C@@H]1CN(C)Cc1ccc(Oc2ccccc2)cc1,x,0,3[16.7 µM],13[16.7 µM],-17,x
Cc1ccccc1C(=O)O/N=C/c1c(N2CCOCC2)n(C)c2ccccc12,3,7,-3,60*,x,-2

# Source: PubChem BioAssay
